Measured values taken from ChEMBL document CHEMBL2073862, “Localization of organic anion transporting polypeptides in the rat and human ciliary body epithelium” (Exp Eye Res, 2005).

T1: Solute carrier organic anion transporter family member 1A2 (Homo sapiens, UniProt P46721)
T1 sequence (P46721 whole entry): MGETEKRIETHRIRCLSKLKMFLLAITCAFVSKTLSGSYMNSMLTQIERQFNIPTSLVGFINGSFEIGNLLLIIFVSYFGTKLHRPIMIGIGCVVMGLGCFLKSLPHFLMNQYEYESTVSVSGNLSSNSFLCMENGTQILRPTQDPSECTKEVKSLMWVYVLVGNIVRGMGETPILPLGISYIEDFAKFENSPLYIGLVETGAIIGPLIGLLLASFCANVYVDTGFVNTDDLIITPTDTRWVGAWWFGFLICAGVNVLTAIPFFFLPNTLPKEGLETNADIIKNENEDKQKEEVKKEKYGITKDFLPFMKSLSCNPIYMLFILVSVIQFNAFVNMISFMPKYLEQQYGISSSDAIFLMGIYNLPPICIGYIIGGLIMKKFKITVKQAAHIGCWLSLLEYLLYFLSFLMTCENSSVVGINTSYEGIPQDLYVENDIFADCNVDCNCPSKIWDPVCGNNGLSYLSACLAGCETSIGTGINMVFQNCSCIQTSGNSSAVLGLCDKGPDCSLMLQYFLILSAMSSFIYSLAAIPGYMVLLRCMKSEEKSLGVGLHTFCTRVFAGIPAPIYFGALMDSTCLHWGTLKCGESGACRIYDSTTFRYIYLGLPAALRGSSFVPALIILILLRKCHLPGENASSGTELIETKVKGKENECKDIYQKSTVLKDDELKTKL

T2: Solute carrier organic anion transporter family member 2B1 (Homo sapiens, UniProt O94956)
T2 sequence (O94956 whole entry): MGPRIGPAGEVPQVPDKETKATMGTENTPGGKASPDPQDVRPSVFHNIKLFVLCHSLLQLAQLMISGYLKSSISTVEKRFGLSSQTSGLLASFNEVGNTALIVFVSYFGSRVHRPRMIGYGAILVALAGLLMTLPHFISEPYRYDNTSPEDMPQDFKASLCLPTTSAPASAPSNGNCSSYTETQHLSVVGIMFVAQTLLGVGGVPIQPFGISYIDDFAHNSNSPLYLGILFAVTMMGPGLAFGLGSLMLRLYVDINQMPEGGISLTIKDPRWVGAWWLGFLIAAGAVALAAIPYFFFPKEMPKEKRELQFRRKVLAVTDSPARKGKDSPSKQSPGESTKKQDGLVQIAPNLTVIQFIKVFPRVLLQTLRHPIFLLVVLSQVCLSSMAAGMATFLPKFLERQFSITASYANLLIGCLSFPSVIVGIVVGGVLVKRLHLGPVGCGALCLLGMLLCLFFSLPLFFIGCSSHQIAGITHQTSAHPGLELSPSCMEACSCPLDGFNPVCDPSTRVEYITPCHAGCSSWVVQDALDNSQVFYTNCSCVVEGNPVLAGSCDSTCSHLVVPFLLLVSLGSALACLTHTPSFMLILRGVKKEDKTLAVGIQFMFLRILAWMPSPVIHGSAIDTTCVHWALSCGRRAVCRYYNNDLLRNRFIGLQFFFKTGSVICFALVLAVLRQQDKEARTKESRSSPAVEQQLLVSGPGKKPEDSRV

T3: Solute carrier organic anion transporter family member 4A1 (Homo sapiens, UniProt Q96BD0)
T3 sequence (Q96BD0 whole entry): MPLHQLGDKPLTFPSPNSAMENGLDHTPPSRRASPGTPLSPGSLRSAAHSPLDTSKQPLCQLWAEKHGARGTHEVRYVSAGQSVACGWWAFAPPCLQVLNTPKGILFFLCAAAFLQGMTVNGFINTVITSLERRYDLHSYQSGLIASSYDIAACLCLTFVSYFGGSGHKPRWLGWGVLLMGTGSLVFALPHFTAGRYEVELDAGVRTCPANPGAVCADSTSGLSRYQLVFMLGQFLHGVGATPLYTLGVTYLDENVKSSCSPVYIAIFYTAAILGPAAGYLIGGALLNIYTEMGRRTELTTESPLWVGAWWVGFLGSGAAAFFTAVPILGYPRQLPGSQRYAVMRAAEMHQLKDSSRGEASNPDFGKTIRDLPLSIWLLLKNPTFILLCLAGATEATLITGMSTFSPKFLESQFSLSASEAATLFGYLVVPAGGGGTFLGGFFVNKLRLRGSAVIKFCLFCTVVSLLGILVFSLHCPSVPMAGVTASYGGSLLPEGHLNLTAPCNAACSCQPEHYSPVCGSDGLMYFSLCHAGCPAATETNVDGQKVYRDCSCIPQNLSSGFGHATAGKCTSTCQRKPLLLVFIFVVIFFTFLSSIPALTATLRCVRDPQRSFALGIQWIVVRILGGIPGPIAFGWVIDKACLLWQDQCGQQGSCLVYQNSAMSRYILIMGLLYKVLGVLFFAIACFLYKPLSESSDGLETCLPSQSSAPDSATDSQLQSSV

T4: Solute carrier organic anion transporter family member 1C1 (Homo sapiens, UniProt Q9NYB5)
T4 sequence (Q9NYB5 whole entry): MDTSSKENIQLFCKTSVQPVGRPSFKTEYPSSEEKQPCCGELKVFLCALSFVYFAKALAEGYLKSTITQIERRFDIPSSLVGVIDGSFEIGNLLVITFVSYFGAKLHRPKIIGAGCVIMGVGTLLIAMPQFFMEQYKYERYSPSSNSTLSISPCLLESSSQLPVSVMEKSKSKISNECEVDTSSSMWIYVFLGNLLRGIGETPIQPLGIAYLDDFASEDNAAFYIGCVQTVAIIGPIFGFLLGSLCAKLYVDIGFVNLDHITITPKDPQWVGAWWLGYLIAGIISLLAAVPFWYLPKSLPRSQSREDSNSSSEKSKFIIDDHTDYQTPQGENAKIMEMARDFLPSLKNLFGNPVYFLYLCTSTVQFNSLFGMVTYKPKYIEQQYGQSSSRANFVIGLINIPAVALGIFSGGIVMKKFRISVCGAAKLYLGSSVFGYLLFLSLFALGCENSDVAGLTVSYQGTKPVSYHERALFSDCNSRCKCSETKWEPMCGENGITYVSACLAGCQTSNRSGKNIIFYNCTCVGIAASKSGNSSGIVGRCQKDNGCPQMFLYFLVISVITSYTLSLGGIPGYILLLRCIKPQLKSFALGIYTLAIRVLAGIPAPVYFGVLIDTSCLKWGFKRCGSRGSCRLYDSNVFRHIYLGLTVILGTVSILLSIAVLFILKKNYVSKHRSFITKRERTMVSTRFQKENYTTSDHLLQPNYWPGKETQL

T5: Solute carrier organic anion transporter family member 3A1 (Homo sapiens, UniProt Q9UIG8)
T5 sequence (Q9UIG8 whole entry): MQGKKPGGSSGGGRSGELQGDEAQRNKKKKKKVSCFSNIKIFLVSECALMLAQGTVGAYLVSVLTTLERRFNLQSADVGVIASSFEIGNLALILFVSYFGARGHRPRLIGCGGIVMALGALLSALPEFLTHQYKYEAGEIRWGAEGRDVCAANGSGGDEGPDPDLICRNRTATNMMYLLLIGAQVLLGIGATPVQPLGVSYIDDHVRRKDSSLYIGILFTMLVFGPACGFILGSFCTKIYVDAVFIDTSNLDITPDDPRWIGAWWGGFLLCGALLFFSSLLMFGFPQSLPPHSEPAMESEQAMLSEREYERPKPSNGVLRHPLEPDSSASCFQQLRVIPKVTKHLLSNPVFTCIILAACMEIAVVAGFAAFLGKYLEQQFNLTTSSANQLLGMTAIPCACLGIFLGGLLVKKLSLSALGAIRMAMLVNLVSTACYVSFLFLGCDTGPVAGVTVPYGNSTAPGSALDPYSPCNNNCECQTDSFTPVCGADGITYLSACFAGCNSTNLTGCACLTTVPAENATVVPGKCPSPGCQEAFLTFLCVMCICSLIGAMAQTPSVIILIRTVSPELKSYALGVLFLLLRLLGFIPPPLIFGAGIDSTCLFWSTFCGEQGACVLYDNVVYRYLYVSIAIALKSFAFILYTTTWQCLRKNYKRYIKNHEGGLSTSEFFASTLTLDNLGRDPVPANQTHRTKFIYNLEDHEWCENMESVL


Tests used:
[1] = biological target: T1, Solute carrier organic anion transporter family member 1A2; assay: (§1) TP_TRANSPORTER: uptake in Xenopus laevis oocytes; type: functional, cell-based, Oocyte
Outline: (§2)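 Oocytes were injected with 5 ng of cRNA for human OATP1A2, 1C1, 2B1, 3A1 or 4A1, or with water, then cultured 3 days. Radioactivity was counted by scintillation, water-injected uptake was subtracted, and Km came from nonlinear regression of 12–15 oocytes.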

[2] = biological target: T2, Solute carrier organic anion transporter family member 2B1; assay: as §1; type: functional, cell-based; conditions: oocyte; outline: as §2
[3] = biological target: T3, Solute carrier organic anion transporter family member 4A1; assay: as §1; type: functional, cell-based; conditions: oocyte; outline: as §2
[4] = biological target: T4, Solute carrier organic anion transporter family member 1C1; assay: as §1; type: functional, cell-based; conditions: oocyte; outline: as §2
[5] = biological target: T5, Solute carrier organic anion transporter family member 3A1; assay: as §1; type: functional, cell-based; conditions: oocyte; outline: as §2
[6] = substrate: CCCCCCCC(=O)CC[C@@H]1[C@@H](C/C=C\CCCC(=O)O)[C@@H](O)C[C@H]1O; assay: as §1; type: functional, cell-based, Oocyte; outline: as §2

Row | Activity ([1]; oocyte) | Activity [2] | Activity [3] | Activity [4] | Activity [5] | Km ([1]; Xenopus laevis oocytes) [µM] | Molecule | Km [6] [µM]
1 | is not a substrate [(-)] | is not a substrate [(-)] | is not a substrate [(-)] | is not a substrate [(-)] | is not a substrate [(-)] |  | CCCCCCCC(=O)CC[C@@H]1[C@@H](C/C=C\CCCC(=O)OC(C)C)[C@@H](O)C[C@H]1O [UNOPROSTONE ISOPROPYL] | 
2 |  |  |  | is not a substrate [(-)] | is not a substrate [(-)] | 93 | CCCCCCCC(=O)CC[C@@H]1[C@@H](C/C=C\CCCC(=O)O)[C@@H](O)C[C@H]1O [UNOPROSTONE] | 
3 |  |  |  |  |  |  | Solute carrier organic anion transporter family member 2B1 (Homo sapiens) (protein) MGPRIGPAGEVPQVPDKETKATMGTENTPGGKASPDPQDVRPSVFHNIKLFVLCHSLLQLAQLMISGYLKSSISTVEKRFGLSSQTSGLLASFNEVGNTALIVFVSYFGSRVHRPRMIGYGAILVALAGLLMTLPHFISEPYRYDNTSPEDMPQDFKASLCLPTTSAPASAPSNGNCSSYTETQHLSVVGIMFVAQTLLGVGGVPIQPFGISYIDDFAHNSNSPLYLGILFAVTMMGPGLAFGLGSLMLRLYVDINQMPEGGISLTIKDPRWVGAWWLGFLIAAGAVALAAIPYFFFPKEMPKEKRELQFRRKVLAVTDSPARKGKDSPSKQSPGESTKKQDGLVQIAPNLTVIQFIKVFPRVLLQTLRHPIFLLVVLSQVCLSSMAAGMATFLPKFLERQFSITASYANLLIGCLSFPSVIVGIVVGGVLVKRLHLGPVGCGALCLLGMLLCLFFSLPLFFIGCSSHQIAGITHQTSAHPGLELSPSCMEACSCPLDGFNPVCDPSTRVEYITPCHAGCSSWVVQDALDNSQVFYTNCSCVVEGNPVLAGSCDSTCSHLVVPFLLLVSLGSALACLTHTPSFMLILRGVKKEDKTLAVGIQFMFLRILAWMPSPVIHGSAIDTTCVHWALSCGRRAVCRYYNNDLLRNRFIGLQFFFKTGSVICFALVLAVLRQQDKEARTKESRSSPAVEQQLLVSGPGKKPEDSRV | 91
4 |  |  |  |  |  |  | Solute carrier organic anion transporter family member 4A1 (Homo sapiens) (protein) MPLHQLGDKPLTFPSPNSAMENGLDHTPPSRRASPGTPLSPGSLRSAAHSPLDTSKQPLCQLWAEKHGARGTHEVRYVSAGQSVACGWWAFAPPCLQVLNTPKGILFFLCAAAFLQGMTVNGFINTVITSLERRYDLHSYQSGLIASSYDIAACLCLTFVSYFGGSGHKPRWLGWGVLLMGTGSLVFALPHFTAGRYEVELDAGVRTCPANPGAVCADSTSGLSRYQLVFMLGQFLHGVGATPLYTLGVTYLDENVKSSCSPVYIAIFYTAAILGPAAGYLIGGALLNIYTEMGRRTELTTESPLWVGAWWVGFLGSGAAAFFTAVPILGYPRQLPGSQRYAVMRAAEMHQLKDSSRGEASNPDFGKTIRDLPLSIWLLLKNPTFILLCLAGATEATLITGMSTFSPKFLESQFSLSASEAATLFGYLVVPAGGGGTFLGGFFVNKLRLRGSAVIKFCLFCTVVSLLGILVFSLHCPSVPMAGVTASYGGSLLPEGHLNLTAPCNAACSCQPEHYSPVCGSDGLMYFSLCHAGCPAATETNVDGQKVYRDCSCIPQNLSSGFGHATAGKCTSTCQRKPLLLVFIFVVIFFTFLSSIPALTATLRCVRDPQRSFALGIQWIVVRILGGIPGPIAFGWVIDKACLLWQDQCGQQGSCLVYQNSAMSRYILIMGLLYKVLGVLFFAIACFLYKPLSESSDGLETCLPSQSSAPDSATDSQLQSSV | 132
